Active and inactive are the calls of the source. The calls are words filed in the database; no cut-off is given here.
Legend:
[1] = Efflux ratio of apparent permeability from apical to basolateral side to basolateral to apical side in human Caco2 cells at 10 uM after 60 mins by LC-MS/MS analysis; details: Caco-2
[2] = Apparent permeability from basolateral to apical side in human Caco2 cells at 10 uM after 60 mins by LC-MS/MS analysis; details: Caco-2
[3] = Apparent permeability from apical to basolateral side in human Caco2 cells at 10 uM after 60 mins by LC-MS/MS analysis; details: Caco-2
[4] = Metabolic stability in rat liver microsomes assessed as compound remaining at 1 uM after 30 mins by LC-MS/MS; assay type: ADME, Microsome; details: read-out: Stability
Mus musculus [5] = assay: Reduction of glucose excursions in C57Bl/6j lean mouse at 3 mg/kg, po measured after 45 mins by oral glucose tolerance test; assay type: functional, organism-based; design: dose 3 mg/kg
In short: (§1)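 OGTT after oral treatment: C57BL/6j lean mice at 3 mg/kg, and ob/ob mice at 1, 3 and 10 mg/kg. Blood glucose followed over the glucose challenge; excursion expressed as AUC₀₋₁₂₀ change rate (percent inhibition).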

Dipeptidyl peptidase 4 = Dipeptidyl peptidase 4 (Homo sapiens, UniProt P27487); assay: Inhibition of human DPP4 after 10 mins
Dipeptidyl peptidase 8 = Dipeptidyl peptidase 8 (Homo sapiens, UniProt Q6V1X1); assay: Inhibition of DPP8
Dipeptidyl peptidase 9 = Dipeptidyl peptidase 9 (Homo sapiens, UniProt Q86TI2); assay: Inhibition of DPP9
[6] = Oral bioavailability in Sprague-Dawley rat at 20 to 25 mg/kg administered as single dose; assay type: ADME, organism-based; details: in vivo
[7] = Half life in Sprague-Dawley rat at 20 to 25 mg/kg, po and […], iv administered as single dose; assay type: ADME, organism-based; design: dose 20-25 mg/kg, route oral; details: in vivo
Mus musculus [8] = assay: Reduction of glucose excursions in ob/ob type 2 diabetes mouse model at 1 mg/kg, po measured after 45 mins by oral glucose tolerance test; assay type: functional; details: 0.75 h; in short: as §1
Mus musculus [9] = assay: Reduction of glucose excursions in ob/ob type 2 diabetes mouse model at 3 mg/kg, po measured after 45 mins by oral glucose tolerance test; assay type: functional; details: 0.75 h; in short: as §1
Mus musculus [10] = assay: Reduction of glucose excursions in ob/ob type 2 diabetes mouse model at 10 mg/kg, po measured after 45 mins by oral glucose tolerance test; assay type: functional; details: 0.75 h; in short: as §1
[11] = target: Voltage-gated inwardly rectifying potassium channel KCNH2 (Homo sapiens, UniProt Q12809)
[12] = Metabolic stability in rat liver microsomes assessed as compound turnover at 1 uM after 30 mins by LC-MS/MS; assay type: ADME, Microsome; details: read-out: Drug metabolism
In short: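 Pooled rat liver microsomes, 30 min incubation; read-out is percent compound turnover (hepatic first-pass effect); mean of at least three independent determinations.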

Sequence of Dipeptidyl peptidase 8 (Q6V1X1 whole entry): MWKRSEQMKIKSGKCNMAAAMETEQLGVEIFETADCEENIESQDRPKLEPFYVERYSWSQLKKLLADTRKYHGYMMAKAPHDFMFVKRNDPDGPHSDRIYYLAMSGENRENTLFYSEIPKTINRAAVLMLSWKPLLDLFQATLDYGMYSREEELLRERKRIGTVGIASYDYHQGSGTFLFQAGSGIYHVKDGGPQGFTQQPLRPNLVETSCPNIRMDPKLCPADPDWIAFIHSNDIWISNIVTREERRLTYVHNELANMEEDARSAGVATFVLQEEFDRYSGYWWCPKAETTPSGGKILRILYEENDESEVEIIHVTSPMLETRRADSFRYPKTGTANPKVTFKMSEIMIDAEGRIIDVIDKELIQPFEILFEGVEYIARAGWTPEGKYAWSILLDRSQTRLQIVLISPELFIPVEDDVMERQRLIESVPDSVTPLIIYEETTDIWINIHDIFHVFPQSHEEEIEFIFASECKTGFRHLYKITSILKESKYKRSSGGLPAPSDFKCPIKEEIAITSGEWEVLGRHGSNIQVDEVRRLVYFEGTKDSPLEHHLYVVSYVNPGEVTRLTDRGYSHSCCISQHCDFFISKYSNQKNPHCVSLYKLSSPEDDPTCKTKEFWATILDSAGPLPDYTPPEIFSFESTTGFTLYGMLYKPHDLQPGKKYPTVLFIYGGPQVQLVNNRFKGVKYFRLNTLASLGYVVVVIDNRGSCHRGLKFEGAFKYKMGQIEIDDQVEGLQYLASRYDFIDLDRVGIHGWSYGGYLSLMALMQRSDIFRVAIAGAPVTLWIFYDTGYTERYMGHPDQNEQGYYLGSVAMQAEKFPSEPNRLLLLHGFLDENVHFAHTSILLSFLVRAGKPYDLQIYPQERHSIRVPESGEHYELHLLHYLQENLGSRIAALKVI
Sequence of Dipeptidyl peptidase 9 (Q86TI2 whole entry): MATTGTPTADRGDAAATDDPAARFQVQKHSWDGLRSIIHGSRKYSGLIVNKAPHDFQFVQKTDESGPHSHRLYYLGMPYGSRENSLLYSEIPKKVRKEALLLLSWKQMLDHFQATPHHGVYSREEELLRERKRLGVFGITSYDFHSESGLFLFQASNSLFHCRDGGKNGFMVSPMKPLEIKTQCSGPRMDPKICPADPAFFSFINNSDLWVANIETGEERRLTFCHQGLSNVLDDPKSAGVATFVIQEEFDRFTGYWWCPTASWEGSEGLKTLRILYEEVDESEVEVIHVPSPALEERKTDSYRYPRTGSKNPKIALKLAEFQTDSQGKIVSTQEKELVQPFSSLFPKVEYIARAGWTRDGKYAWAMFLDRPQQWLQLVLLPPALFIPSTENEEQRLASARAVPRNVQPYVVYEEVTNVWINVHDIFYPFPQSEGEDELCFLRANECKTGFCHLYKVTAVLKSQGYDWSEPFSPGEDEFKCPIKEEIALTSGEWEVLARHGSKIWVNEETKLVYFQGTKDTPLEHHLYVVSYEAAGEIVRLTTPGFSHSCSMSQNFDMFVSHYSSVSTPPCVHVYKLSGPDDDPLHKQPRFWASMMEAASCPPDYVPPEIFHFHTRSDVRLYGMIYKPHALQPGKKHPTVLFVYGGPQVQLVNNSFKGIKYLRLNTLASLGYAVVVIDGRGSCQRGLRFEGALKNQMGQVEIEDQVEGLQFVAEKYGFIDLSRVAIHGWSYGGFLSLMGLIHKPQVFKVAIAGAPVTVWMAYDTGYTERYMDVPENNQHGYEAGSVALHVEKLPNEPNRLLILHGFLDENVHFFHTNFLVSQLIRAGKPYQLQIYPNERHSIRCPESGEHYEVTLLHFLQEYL
Sequence of Dipeptidyl peptidase 4 (P27487 whole entry): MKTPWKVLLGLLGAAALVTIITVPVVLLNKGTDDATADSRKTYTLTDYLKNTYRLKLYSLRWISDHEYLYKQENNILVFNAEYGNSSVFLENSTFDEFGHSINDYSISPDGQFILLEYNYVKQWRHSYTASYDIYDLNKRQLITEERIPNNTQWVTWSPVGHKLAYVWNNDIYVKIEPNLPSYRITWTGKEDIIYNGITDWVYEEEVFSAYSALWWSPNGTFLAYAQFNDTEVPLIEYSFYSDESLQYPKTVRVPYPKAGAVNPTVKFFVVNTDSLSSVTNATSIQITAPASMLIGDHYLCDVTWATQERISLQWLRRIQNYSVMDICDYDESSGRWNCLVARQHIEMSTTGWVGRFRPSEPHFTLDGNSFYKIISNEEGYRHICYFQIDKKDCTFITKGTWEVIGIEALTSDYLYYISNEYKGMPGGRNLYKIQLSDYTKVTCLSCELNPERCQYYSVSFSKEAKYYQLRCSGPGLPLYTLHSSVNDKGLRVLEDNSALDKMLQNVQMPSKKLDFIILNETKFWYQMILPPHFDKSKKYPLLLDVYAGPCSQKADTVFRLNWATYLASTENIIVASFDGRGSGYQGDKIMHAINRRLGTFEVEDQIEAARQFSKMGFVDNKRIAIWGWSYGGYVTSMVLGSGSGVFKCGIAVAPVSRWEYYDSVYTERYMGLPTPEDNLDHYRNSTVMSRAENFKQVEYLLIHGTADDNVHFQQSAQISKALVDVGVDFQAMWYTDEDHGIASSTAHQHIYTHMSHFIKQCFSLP
Sequence of Voltage-gated inwardly rectifying potassium channel KCNH2 (Q12809 whole entry): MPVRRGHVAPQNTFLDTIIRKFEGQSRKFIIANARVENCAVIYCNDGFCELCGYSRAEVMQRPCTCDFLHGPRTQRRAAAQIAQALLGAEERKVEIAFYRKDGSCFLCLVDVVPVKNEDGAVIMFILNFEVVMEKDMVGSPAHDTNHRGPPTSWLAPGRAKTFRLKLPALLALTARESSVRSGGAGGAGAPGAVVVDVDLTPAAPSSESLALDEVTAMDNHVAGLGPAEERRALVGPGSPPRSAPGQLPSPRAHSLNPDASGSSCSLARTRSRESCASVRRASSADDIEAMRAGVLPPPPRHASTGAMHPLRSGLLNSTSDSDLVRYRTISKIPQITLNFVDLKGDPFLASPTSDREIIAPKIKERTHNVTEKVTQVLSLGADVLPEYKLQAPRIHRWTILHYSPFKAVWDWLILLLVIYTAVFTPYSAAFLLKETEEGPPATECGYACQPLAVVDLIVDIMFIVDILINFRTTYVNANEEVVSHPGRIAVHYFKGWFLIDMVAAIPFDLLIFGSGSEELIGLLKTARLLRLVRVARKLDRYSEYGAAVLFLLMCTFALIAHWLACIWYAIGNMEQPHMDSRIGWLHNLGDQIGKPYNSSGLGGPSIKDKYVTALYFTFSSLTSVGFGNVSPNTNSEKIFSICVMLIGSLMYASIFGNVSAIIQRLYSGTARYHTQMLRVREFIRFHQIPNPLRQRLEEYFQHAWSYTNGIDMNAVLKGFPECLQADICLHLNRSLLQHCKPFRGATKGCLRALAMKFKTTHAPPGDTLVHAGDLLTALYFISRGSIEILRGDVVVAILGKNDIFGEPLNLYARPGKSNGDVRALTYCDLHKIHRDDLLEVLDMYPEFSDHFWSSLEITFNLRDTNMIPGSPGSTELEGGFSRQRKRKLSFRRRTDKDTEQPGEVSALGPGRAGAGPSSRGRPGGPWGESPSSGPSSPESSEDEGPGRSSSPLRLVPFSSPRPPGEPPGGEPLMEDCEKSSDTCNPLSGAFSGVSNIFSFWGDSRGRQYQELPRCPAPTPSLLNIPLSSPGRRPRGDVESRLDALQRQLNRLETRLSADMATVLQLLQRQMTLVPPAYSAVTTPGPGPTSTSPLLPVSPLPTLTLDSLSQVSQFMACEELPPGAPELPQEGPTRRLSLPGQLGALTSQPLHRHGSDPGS

Compound | efflux ratio at 1 h, 10 µM [1] | Papp B→A at 1 h, 10 µM [2] [×10⁻⁶ cm/s] | Papp A→B at 1 h, 10 µM [3] [×10⁻⁶ cm/s] | remaining at 0.5 h, 1 µM [4] [%] | also measured
N#Cc1ccccc1Cn1c(N2CCC[C@@H](N)C2)nc2c(-c3cccnc3)c[nH]c2c1=O | 37.8 | 11.3 | 0.3 |  | 
N#Cc1ccccc1Cn1c(N2CCC[C@@H](N)C2)nc2sccc2c1=O |  |  |  | 24.6 | 
Cn1c(=O)cc(N2CCC[C@@H](N)C2)n(Cc2ccccc2C#N)c1=O |  |  |  |  | inhibition (Mus musculus [5]): Active
Cc1cc2c(=O)n(Cc3ccccc3C#N)c(N3CCC[C@@H](N)C3)nc2[nH]1 |  | 9.36 | 4.36 | 91.4 | IC50 (Dipeptidyl peptidase 4): 0.0138 µM; IC50 (Dipeptidyl peptidase 8): > 25 µM; IC50 (Dipeptidyl peptidase 9): > 25 µM
N#Cc1ccccc1Cn1c(N2CCC[C@@H](N)C2)nc2c(-c3ccsc3)c[nH]c2c1=O | 11.4 | 21.2 | 1.86 |  | 
N#Cc1ccccc1Cn1c(N2CCC[C@@H](N)C2)nc2[nH]c(-c3ccc(F)cc3)cc2c1=O | 45.3 | 26.6 | 0.59 |  | 
N#Cc1ccccc1Cn1c(N2CCC[C@@H](N)C2)nc2c(-c3ccncc3)c[nH]c2c1=O | 2.51 | 10.3 | 4.13 | 28.1 | 
N#Cc1ccccc1Cn1c(N2CCC[C@@H](N)C2)nc2scc(C(F)(F)F)c2c1=O |  |  |  | 4.6 | 
N#Cc1ccccc1Cn1c(N2CCC[C@@H](N)C2)nc2c(Br)c[nH]c2c1=O |  | 18.4 | 2.81 | 78 | bioavailability [6]: 41%; IC50 (Dipeptidyl peptidase 8): > 10 µM; IC50 (Dipeptidyl peptidase 9): > 10 µM; half-life [7]: 2 h; inhibition (Mus musculus [5]): Active; inhibition in vivo at 1 mg/kg (Mus musculus [8]): 27.9%; inhibition in vivo at 3 mg/kg (Mus musculus [9]): 51.9%; inhibition in vivo at 10 mg/kg (Mus musculus [10]): 72.7%; IC50 [11]: > 300 µM
N#Cc1ccccc1Cn1c(N2CCC[C@@H](N)C2)nc2[nH]c(Br)cc2c1=O |  | 11.4 | 5.48 | 71.9 | IC50 (Dipeptidyl peptidase 4): 0.00264 µM; IC50 (Dipeptidyl peptidase 8): > 25 µM; IC50 (Dipeptidyl peptidase 9): > 25 µM
N#Cc1ccccc1Cn1c(N2CCC[C@@H](N)C2)nc2cc[nH]c2c1=O | 4.2 | 14.4 | 3.44 | 39.2 | 
N#Cc1ccccc1Cn1c(N2CCC[C@@H](N)C2)nc2[nH]c(-c3cccnc3)cc2c1=O |  | 6.01 | 2.55 | 73.8 | IC50 (Dipeptidyl peptidase 4): 0.00234 µM; IC50 (Dipeptidyl peptidase 8): > 10 µM; IC50 (Dipeptidyl peptidase 9): > 10 µM
Cc1csc2nc(N3CCC[C@@H](N)C3)n(Cc3ccccc3C#N)c(=O)c12 |  |  |  | 3.27 | 
Cc1csc2c(=O)n(Cc3ccccc3C#N)c(N3CCC[C@@H](N)C3)nc12 |  |  |  | 0 | 
N#Cc1ccccc1Cn1c(N2CCC[C@@H](N)C2)nc2ccsc2c1=O |  |  |  | 6.6 | bioavailability [6]: 23.3%; metabolised at 0.5 h, 1 µM [12]: 93%; inhibition (Mus musculus [5]): Active
N#Cc1ccccc1Cn1c(N2CCC[C@@H](N)C2)nc2[nH]ccc2c1=O |  |  |  | 65.1 | bioavailability [6]: 5.7%
Cn1ccc2c(=O)n(Cc3ccccc3C#N)c(N3CCC[C@@H](N)C3)nc21 | 13.3 | 24.6 | 1.84 |  | 
Cn1c(Br)c(Br)c2c(=O)n(Cc3ccccc3C#N)c(N3CCC[C@@H](N)C3)nc21 | 3.37 | 8.41 | 2.5 | 41 | 
